Compounds with a hit are over-represented: about 4.8% of the library has one in this group of screens.
T cruzi repl – blocks replication of Trypanosoma cruzi | T. cruzi beta-gal in NIH3T3, luminescence, 90 h | AID 1885 | actives 1.4% (n = 300,000) | inhibition, % (no concentration beside the values);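 active = mean inhibition across valid replicates above about 55%, limit read from the data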;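 note: signal also drops with host cell toxicity which is not excluded here; higher percent means less beta-gal luminescence so fewer parasites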
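System: mouse NIH/3T3 fibroblasts infected with β-gal-expressing T. cruzi Tulahuen C4 / Input: NIH/3T3 cells, 5,000 per well / Buffer or medium: Low-serum DMEM with 2% FBS / Probe or stimulus: 5000 reporter trypomastigotes per well / Schedule: ≥90 h infection period, 3 h prior cell attachment / Measured by: GalScreen luminescence, 60 min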
Efflux pump mplx – antifungal efflux pump inhibition, Nile Red retention; AID 485275; inhibition, % at 10 µM; S. cerevisiae Candida pump triplex; actives 0.44% (n = 330,000);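 active = plate passing quality check with inhibition over a set limit, or well fluorescence over plate mean plus 4 SD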;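 note: Nile Red retained in pooled yeast measured as flow cytometry median fluorescence; higher means more Nile Red kept so more efflux inhibition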
WT yeast gro inh – growth inhibition of WT yeast, mitochondrial fusion screen. mitochondrial fusion phenotypic screen, WT strain. actives 2.1% (n = 190,000). inhibition, % at 10 µM; in the data active = inhibition above about 58%; tested in S. cerevisiae
CSC inhib – blocks cancer stem cells | actives 1.1% (n = 300,000) | inhibition, % at 7.5 µM | cancer stem cell-like cells viability, luminescence | AID 2717; in the data active = inhibition above about 75%; tested in HMLE shEcad cells
Beta apoptosis – beta cell apoptosis inhibition. INS-1E cytokine-induced death, ATP luminescence, 48 h; percent of positive-control rescue, neutral wells zero. protection from apoptosis, % (no concentration beside the values). actives 0.8% (n = 300,000). AID 435005;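 active = Every replicate reaches about 75%, or at least half do and their mean reaches it too, limit read from the data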;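 note: higher means more ATP so stronger rescue from cytokine killing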
SUMO Mot1 rescue – inhibitors of SUMOylation pathway: yeast Mot1-301 growth rescue | S. cerevisiae Mot1-301 growth rescue, ATP luminescence, 38.5C; percent above DMSO median, 100 means doubled | growth rescue, % at 18.8 µM | actives 1% (n = 320,000) | AID 2716;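 active = every valid replicate shows activation above 250% relative to neutral control wells; inactive = the rest, any valid replicate at or below 250%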
Of the large screens only hits and unclear results are named; the others gave an inactive call.

CCCCn1c(NS(=O)(=O)c2ccc(C)cc2)c(S(=O)(=O)c2ccccc2)c2nc3ccccc3nc21	CSC inhib 108
CCCCCCSc1ccc(-c2nc3ccccn3c2NCCCC)cc1	CSC inhib 86 (no result: WT yeast gro inh)
CCOC(=O)N1CCN(S(=O)(=O)c2ccc(C(=O)Nc3nnc(CC)o3)cc2)CC1	none (no result: CSC inhib)
CC(C)(C)NC(=S)Nc1ccc(Nc2ccccc2)cc1	WT yeast gro inh 73.4 (no result: CSC inhib)
CN1CCN(c2nc(C#N)cc(-c3ccccc3)n2)CC1	none
COc1cc2c(cc1OC)C(COc1ccc(F)cc1)N(C(=O)c1ccco1)CC2 (stereo not given)	none
CNC(=S)NCc1ccc2[nH]c3c(c2c1)CCCC3	none
Cc1ccnc2c1ccc1c(C)ccnc12	CSC inhib 110.6, Beta apoptosis 102.3 (no result: T cruzi repl, WT yeast gro inh)
O=C(NCc1ccccc1)C1=C[C@H](c2csc3ccccc23)C[C@H](OCCCCO)O1	Beta apoptosis 75
Cc1[nH]nc2c1C(c1cccs1)C1=C(CCCC1=O)N2 (stereo not given)	none
CCN(CC)C(=O)C1CCCN(C(=O)c2oc3ccc(C)cc3c2C)C1 (stereo not given)	none (no result: WT yeast gro inh)
O=C(CSC1=NCCS1)Nc1ccnc2ccccc12	Beta apoptosis 104
O=C(NN1CCOCC1)c1cccc(COc2cccc(Br)c2)c1	none
O=C(c1ccc(Cl)cc1)N1CCC(C(=O)N2CCCc3ccccc32)CC1	none (no result: WT yeast gro inh)
CCn1c(C(=O)NCc2cccnc2)cc2sc(Cl)cc21	T cruzi repl 61.7
O=C(COC(=O)c1cc([N+](=O)[O-])ccc1N1CCOCC1)Nc1ccc(Cl)cn1	CSC inhib 86.1 (no result: WT yeast gro inh)
Cc1ccc(/C=N/Nc2cc(C)nc(NCc3ccccc3)n2)cc1	CSC inhib 97 (no result: WT yeast gro inh)
CC(NC(=O)COC(=O)CN1C(=O)C2CCCCC2C1=O)c1ccccc1 (stereo not given)	none (no result: T cruzi repl, WT yeast gro inh)
COc1ccc(NS(=O)(=O)c2ccc(NC(C)=O)cc2)c(OC)c1	none
Cc1cc(C)n(-c2nc(NCC(C)O)c3c4c(sc3n2)CCCC4)n1 (stereo not given)	none
C=CCn1c(N)cc(=O)nc1SC(C)C(=O)Nc1cccc2ccccc12 (stereo not given)	none (no result: T cruzi repl, CSC inhib, SUMO Mot1 rescue)
O=c1c2c(nc3n1CCCCC3)-c1ccccc1CC21CCCC1	CSC inhib 93
Cc1ccc(C(=O)NCCC(=O)N2CCC3(CC2)NCCc2[nH]cnc23)cc1C	none (no result: WT yeast gro inh)
Cc1cc(C)c(Cc2c(C)nc3c(C(=O)NCc4ccco4)cnn3c2C)c(C)c1	T cruzi repl 59, WT yeast gro inh 63
O=C(Nc1cc(Cl)ccc1Oc1ccccc1)c1ccc(F)cc1	WT yeast gro inh 66
Cc1ccc(C(c2nnnn2C(C)(C)C)N(Cc2ccco2)Cc2cccs2)cc1 (stereo not given)	T cruzi repl 64
Cc1cccc2sc(N(CCCN(C)C)C(=O)c3sc4ccccc4c3Cl)nc12	WT yeast gro inh 87.5 (no result: T cruzi repl)
COc1cc(C(=O)Oc2cc(C)[nH]c(=O)c2[N+](=O)[O-])cc(OC)c1OC	none (no result: Beta apoptosis)
CC1(C)CC(=O)N(c2cccc(C(F)(F)F)c2)C(=O)C1	none (no result: WT yeast gro inh)
Cc1[nH]c2ccccc2c1SCc1nnc(SCc2ccc(Cl)cc2)n1C	T cruzi repl 59.2 (no result: WT yeast gro inh)
COc1ccc(/C(N)=N/OC(=O)c2c(-c3ccccc3Cl)noc2C)cc1OC	T cruzi repl 57 (no result: WT yeast gro inh)
CCc1ccccc1NC(=S)N=Nc1c(O)n(C)c2ccc(S(=O)(=O)N3CCOCC3)cc12	WT yeast gro inh 72 (no result: Beta apoptosis)
Cc1ccc(S(=O)(=O)NCC(=O)OCC(=O)c2ccc(Cl)s2)cc1	SUMO Mot1 rescue 353 (no result: WT yeast gro inh)
CCn1c(=O)c2cc(C(=O)N(C)CC(OC)OC)sc2c2ccccc21	none (no result: WT yeast gro inh)
NS(=O)(=O)c1ccc(CCNC(=O)COC(=O)/C=C/c2ccc(Cl)cc2)cc1	none
Cc1ccc(C(=O)N(Cc2cccnc2)Cc2cc3cc(C)ccc3n3nnnc23)cc1	T cruzi repl 67 (no result: CSC inhib, SUMO Mot1 rescue)
CCCCNC(=S)NCc1ccc2[nH]c3c(c2c1)CCCC3	WT yeast gro inh 68.9
Cc1ccccc1N1CCN(C2=NC(=O)/C(=C\c3cccs3)S2)CC1	WT yeast gro inh 64
COc1ccc(Cn2c(SCc3ccc(C)cc3)nc3cc(OC)c(OC)cc3c2=N)cc1Cl	CSC inhib 102.9, Beta apoptosis 110.0
COC(/C(=N/O)c1ccc(Cl)cc1)c1ccccc1 (stereo not given)	Beta apoptosis 100 (no result: WT yeast gro inh)
Cc1ccc(OCc2ccc(C(=O)Nc3nc4ccccc4n3C)o2)c([N+](=O)[O-])c1	none
C=CCn1c(=NC(=O)c2ccc(S(=O)(=O)N3CCc4ccccc4C3)cc2)sc2cc(S(N)(=O)=O)ccc21	none (no result: CSC inhib)
COc1cc([C@@H]2c3cc4c(cc3[C@@H](O)[C@H]3COC(=O)[C@H]23)OCO4)cc(OC)c1O[Si](C)(C)C(C)(C)C	CSC inhib 127.2 (no result: WT yeast gro inh)
CN(C)C(CNC(=S)Nc1ccc(Cl)cc1)c1cccnc1 (stereo not given)	none
Cc1cccc(-n2c(SCc3cc(=O)n4ccsc4n3)nc3ccccc32)c1	T cruzi repl 62 (no result: CSC inhib)
COc1ccc(C=Nc2ccc3[nH]ncc3c2)c(O)c1	none
COc1cccc(/C=N/Nc2nc(Nc3ccc([N+](=O)[O-])cc3)nc(N3CCCC3)n2)c1O	T cruzi repl 55 (no result: CSC inhib)
Cc1ccc(C)c(N2CCN(S(=O)(=O)c3c(C)noc3/C=C/N(C)C)CC2)c1	Efflux pump mplx 0.8
CC(=O)Nc1cccc(C(=O)/C=C/c2ccc(Br)cc2)c1	CSC inhib 126.7
O=C(Nc1ccccc1Cl)c1cccs1	none (no result: Beta apoptosis)
CCCCNc1c(-c2cccc(-c3ccc(OC)cc3)c2)nc2cc(C)ccn12	none (no result: T cruzi repl, WT yeast gro inh, CSC inhib)
Cc1nnc(SCC(=O)N(C)c2ccccc2)n1Cc1ccccc1	none
O=C(CCc1nc2ccccc2s1)OCC(=O)c1ccc[nH]1	none
NS(=O)(=O)c1ccc(NC(=O)COc2ccc(S(=O)(=O)N3CCCC3)cc2)cc1	SUMO Mot1 rescue 342 (no result: WT yeast gro inh, CSC inhib)
CC(C)(C)n1nnnc1C(c1cccnc1)N1CCN(c2ccccc2)CC1 (stereo not given)	T cruzi repl 55
O=C(Nc1ccc(Cl)c(S(=O)(=O)Nc2ccccc2Cl)c1)c1cccs1	WT yeast gro inh 84
C(=N\Nc1nc2ccccc2[nH]1)/c1cccc2cccnc12	CSC inhib 100 (no result: WT yeast gro inh, Beta apoptosis)
CC1=C/C(=N\NC(=S)NCc2ccccc2)CC1	T cruzi repl 69
